Assay results reported in article PMC8561282 (Haematologica, 2021).
Entries after “also recorded” stand apart in the source; their conditions may differ.

Experiments:
[1] = system: RBC from WT, HuB3, HA Del and BS KO mice; test: Glutathione oxidation; format: cell-based, mouse
[2] = system: pentose phosphate pathway; test: 1,2,3-13C3-glucose tracing; format: cell-based, mouse
Outline: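 Red cells from wild-type, humanized band 3, HA Del (lacking residues 1-11) and BS KO (lacking residues 12-23) mice were stimulated with methylene blue and incubated with 1,2,3-13C3-glucose at 37 °C for 1 h. In rescue arms, cells were preincubated with recombinant band 3 N-terminal peptide (residues 1-56). The read-out was the ratio of lactate isotopologues +3 (glycolysis) and +2 (pentose phosphate pathway), measured by UHPLC-MS.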

[3] = system: RBC cytosol and membrane proteins; format: binding, human; conditions: part of macromolecular complexes with direct interactors
GAPDH = test: 15N-HSQC NMR of band 3 peptide 1-56 upon titration of GAPDH; format: binding; conditions: 25 °C, 100 or 200 GAPDH (mM in text, μM in legend)
Outline: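 15N-HSQC spectra of 15N-labelled recombinant band 3 peptide 1-56 were recorded at 25 °C on a 900 instrument using a standard sequence. Recombinant GAPDH (tetramer) was titrated at 0, 100 and 200 (units as printed are unreliable). Individual residue amide signals were followed across the titration.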

[4] = system: pentose phosphate pathway; format: cell-based, human; conditions: RBC lysates, 1,2,3-13C3-glucose 5 mM, 37 °C, 1 h, methylene blue; recombinant peptide
Outline: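 Red cell lysates came from the band 3 Neapolis subject (AE1 residues 1-11 absent) and from healthy donors (n=3). Lysates were incubated with 1,2,3-13C3-glucose at 37 °C for 1 h under methylene blue stimulation, with or without recombinant N-terminal band 3 peptide (residues 1-56). Isotopologues were measured by UHPLC-MS to assess pentose phosphate pathway activation.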

[5] = recombinant peptide, 1,2,3-13C3-glucose, methylene blue

| Molecule | Glutathione oxidation with MB [1] | Activation of the PPP, methylene blue stimulation, HA Del ([2]; 37 °C, 1 h, HA Del mouse RBC) | Candidate indirect interactors by pull-down followed by crosslinking [3] | Y8 amide signal upon GAPDH titration (GAPDH) | Y46 amide signal upon GAPDH titration (GAPDH) | PPP activation and glycolysis with peptide, all mouse strains ([2]; legend of Figure 1I, recombinant peptide, methylene blue) | PPP activation with peptide, BS KO mouse RBC [2, 5] | PPP activation with peptide, HA Del mouse RBC [2, 5] | Rescue of the deficit in PPP activation, band 3 Neapolis [4] |
| --- | --- | --- | --- | --- | --- | --- | --- | --- | --- |
| CN(C)c1ccc2nc3ccc(=[N+](C)C)cc-3sc2c1 [MB, methylene blue, reference compound] | increased glutathione oxidation (GSSG/GSH ratios) | ablated in HA Del mice | – | – | – | – | – | – | – |
| AE11-56: recombinantly expressed peptide coding for amino acids 1-56 of the N-terminus of band 3 (AE1) (MEELQDDYEDMMEENLEQEEYEDPDIPESQMEEPAAHDTEATATDYHTTSHPGTHK; UniProt P02730 1-56, looked up, fragment) | – | – | peroxiredoxin 2,[51] peroxiredoxin 6, catalase, phosphofructokinase isoforms,[12] proteins 4.1 and 4.2, glucose phosphate isomerase, stomatin, adducin b, carbonic anhydrase 1, and 1-phosphatidylinositol 4,5-bisphosphate phosphodiesterase η-2 | near complete disappearance of the central Y8 amide | no chemical shift perturbations | increased PPP activation and decreased glycolysis in HA Del mice and further exacerbated responses in all the other strains | higher basal levels and further increases in PPP activation by MB | the defect in PPP activation of HA Del mice was rescued | a defect that was corrected by rescue; also recorded: partially rescued in vitro |
